Laboratory results: article PMC4716659 (European journal of medicinal chemistry, 2015)
Converted amounts (≈) assume the structure as drawn. “Also recorded” adds a separate entry of the source. Blank lines part the entries; values can stand above or below the compound they belong to.

Legend:
[1] = tested on: methicillin-resistant Staphylococcus aureus (MRSA) ATCC 43300; experiment: MIC, broth microdilution; format: cell-based; conditions: MRSA ATCC 43300
[2] = tested on: S. aureus NRS107 (MRSA); experiment: MIC, broth microdilution; format: cell-based, Staphylococcus aureus
[3] = tested on: S. aureus NRS119 (MRSA); experiment: MIC, broth microdilution; format: cell-based, Staphylococcus aureus
[4] = tested on: S. aureus NRS194 (MRSA); experiment: MIC, broth microdilution; format: cell-based, Staphylococcus aureus
[5] = tested on: S. aureus USA300 (MRSA); experiment: MIC, broth microdilution; format: cell-based, Staphylococcus aureus
[6] = tested on: S. aureus USA 400 (MRSA); experiment: MIC, broth microdilution; format: cell-based, Staphylococcus aureus
[7] = tested on: S. aureus USA500 (MRSA); experiment: MIC, broth microdilution; format: cell-based, Staphylococcus aureus
[8] = tested on: S. aureus NRS1 (VISA); experiment: MIC, broth microdilution; format: cell-based, Staphylococcus aureus
[9] = tested on: S. aureus NRS19 (VISA); experiment: MIC, broth microdilution; format: cell-based, Staphylococcus aureus
[10] = tested on: S. aureus NRS37 (VISA); experiment: MIC, broth microdilution; format: cell-based, Staphylococcus aureus
[11] = tested on: S. aureus VRS1 (VRSA); experiment: MIC, broth microdilution; format: cell-based, Staphylococcus aureus
[12] = tested on: S. aureus VRS4 (VRSA); experiment: MIC, broth microdilution; format: cell-based, Staphylococcus aureus
[13] = tested on: S. aureus VRS5 (VRSA); experiment: MIC, broth microdilution; format: cell-based, Staphylococcus aureus
[14] = tested on: S. aureus NRS107 (MRSA); experiment: MBC, plating onto TSA; format: cell-based, Staphylococcus aureus
[15] = tested on: S. aureus NRS119 (MRSA); experiment: MBC, plating onto TSA; format: cell-based, Staphylococcus aureus
[16] = tested on: S. aureus NRS194 (MRSA); experiment: MBC, plating onto TSA; format: cell-based, Staphylococcus aureus
[17] = tested on: S. aureus USA300 (MRSA); experiment: MBC, plating onto TSA; format: cell-based, Staphylococcus aureus
[18] = tested on: S. aureus USA 400 (MRSA); experiment: MBC, plating onto TSA; format: cell-based, Staphylococcus aureus
[19] = tested on: S. aureus USA500 (MRSA); experiment: MBC, plating onto TSA; format: cell-based, Staphylococcus aureus
[20] = tested on: S. aureus ATCC 43300 (MRSA); experiment: MBC, plating onto TSA; format: cell-based, Staphylococcus aureus
[21] = tested on: S. aureus NRS1 (VISA); experiment: MBC, plating onto TSA; format: cell-based, Staphylococcus aureus
[22] = tested on: S. aureus NRS19 (VISA); experiment: MBC, plating onto TSA; format: cell-based, Staphylococcus aureus
[23] = tested on: S. aureus NRS37 (VISA); experiment: MBC, plating onto TSA; format: cell-based, Staphylococcus aureus
[24] = tested on: S. aureus VRS1 (VRSA); experiment: MBC, plating onto TSA; format: cell-based, Staphylococcus aureus
[25] = tested on: S. aureus VRS4 (VRSA); experiment: MBC, plating onto TSA; format: cell-based, Staphylococcus aureus
[26] = tested on: S. aureus VRS5 (VRSA); experiment: MBC, plating onto TSA; format: cell-based, Staphylococcus aureus
[27] = tested on: two VISA isolates; experiment: MIC against VISA isolates; format: cell-based; conditions: Staphylococcus aureus
[28] = tested on: human embryonic kidney (HEK293) cell line; experiment: In vitro cytotoxicity, MTS assay; conditions: 40 μg/mL
[29] = tested on: MRSA USA300; experiment: Time-kill analysis; format: cell-based, Staphylococcus aureus; conditions: MRSA USA300, 3 × MIC, 37 °C
Summary of the method: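 Late-log-phase cells diluted to ~1 × 10^8 CFU/mL in MHB and exposed to test compound or vancomycin in triplicate at 37 °C. 20 μL samples taken at 0, 2, 4, 6, 8, 10, 12 and 24 h, serially diluted in PBS, and plated on TSA. Plates incubated 18–20 h at 37 °C, then viable CFU/mL counted. Data given as mean ± standard deviation.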

[30] = Microsomal stability analysis
[31] = Staphylococcus aureus, ATCC43300|MRSA
[32] = Staphylococcus aureus, MRSA|NRS107
[33] = Staphylococcus aureus, MRSA|NRS119
[34] = Staphylococcus aureus, MRSA|NRS194
[35] = Staphylococcus aureus, MRSA|USA300
[36] = Staphylococcus aureus, MRSA|USA400
[37] = Staphylococcus aureus, MRSA|USA500
[38] = Staphylococcus aureus, NRS1|VISA
[39] = Staphylococcus aureus, NRS19|VISA
[40] = Staphylococcus aureus, NRS37|VISA
[41] = human liver microsomes, with NADPH

MIC [1, 31]: > 39.8 µg/mL
SMILES: CC(=O)c1sc(-c2ccc(-c3ccc(F)cc3)cc2)nc1C [21b, 1-(2-(4′-Fluoro-[1,1′-biphenyl]-4-yl)-4-methylthiazol-5-yl)ethanone]

MIC [1, 31]: > 46.2 µg/mL
SMILES: CC(=O)c1sc(-c2ccc(-c3ccc(C(F)(F)F)cc3)cc2)nc1C [21c, 1-(4-Methyl-2-(4′-(trifluoromethyl)-[1,1′-biphenyl]-4-yl)thiazol-5-yl)ethanone]

MIC [1]: >46.7 µg/mL
MIC [1, 31]: > 36.9 µg/mL
SMILES: [H]/N=C(\N)NN=C(C)c1sc(-c2ccc(-c3ccc(O)cc3)cc2)nc1C [22a, (E)-2-(1-(2-(4′-Hydroxy-[1,1′-biphenyl]-4-yl)-4-methylthiazol-5-yl)ethylidene)hydrazinecarboximidamide]

MIC [2, 32]: 2.9 µg/mL (≈ 7.89 µM)
MIC [3, 33]: 5.9 µg/mL (≈ 16.1 µM)
MIC [4, 34]: 5.9 µg/mL (≈ 16.1 µM)
MIC [5, 35]: 5.9 µg/mL (≈ 16.1 µM)
MIC [6, 36]: 5.9 µg/mL (≈ 16.1 µM)
MIC [7, 37]: 5.9 µg/mL (≈ 16.1 µM)
MIC [1, 31]: 5.9 µg/mL (≈ 16.1 µM)
MIC [8, 38]: 2.9 µg/mL (≈ 7.89 µM)
MIC [9, 39]: 5.9 µg/mL (≈ 16.1 µM)
MIC [10, 40]: 2.9 µg/mL (≈ 7.89 µM)
MIC ([11]; Staphylococcus aureus, VRSA): 2.9 µg/mL (≈ 7.89 µM)
MIC ([12]; Staphylococcus aureus, VRSA): 2.9 µg/mL (≈ 7.89 µM)
MIC ([13]; Staphylococcus aureus, VRSA): 2.9 µg/mL (≈ 7.89 µM)
MIC [27]: 2.9 to 5.9 µg/mL (≈ 7.89 to 16.1 µM)
SMILES: [H]/N=C(\N)NN=C(C)c1sc(-c2ccc(-c3ccc(F)cc3)cc2)nc1C [22b, (E)-2-(1-(2-(4′-Fluoro-[1,1′-biphenyl]-4-yl)-4-methylthiazol-5-yl)ethylidene)hydrazinecarboximidamide]
MBC [14, 32]: 5.9 µg/mL (≈ 16.1 µM)
MBC [15, 33]: 11.7 µg/mL (≈ 31.8 µM)
MBC [16, 34]: 11.7 µg/mL (≈ 31.8 µM)
MBC [17, 35]: 5.9 µg/mL (≈ 16.1 µM)
MBC [18, 36]: 11.7 µg/mL (≈ 31.8 µM)
MBC [19, 37]: 5.9 µg/mL (≈ 16.1 µM)
MBC [20, 31]: 5.9 µg/mL (≈ 16.1 µM)
MBC [21, 38]: 2.9 µg/mL (≈ 7.89 µM)
MBC [22, 39]: 5.9 µg/mL (≈ 16.1 µM)
MBC [23, 40]: 5.9 µg/mL (≈ 16.1 µM)
MBC ([24]; Staphylococcus aureus, VRSA): 2.9 µg/mL (≈ 7.89 µM)
MBC ([25]; Staphylococcus aureus, VRSA): 2.9 µg/mL (≈ 7.89 µM)
MBC ([26]; Staphylococcus aureus, VRSA): 2.9 µg/mL (≈ 7.89 µM)
toxicity to mammalian cells (MTS assay) [28]: toxic

MIC [2, 32]: 6.3 µg/mL (≈ 16.1 µM)
MIC [3, 33]: 6.3 µg/mL (≈ 16.1 µM)
MIC [4, 34]: 6.3 µg/mL (≈ 16.1 µM)
MIC [5, 35]: 6.3 µg/mL (≈ 16.1 µM)
MIC [6, 36]: 6.3 µg/mL (≈ 16.1 µM)
MIC [7, 37]: 6.3 µg/mL (≈ 16.1 µM)
MIC [1, 31]: 6.3 µg/mL (≈ 16.1 µM)
MIC [8, 38]: 6.3 µg/mL (≈ 16.1 µM)
MIC [9, 39]: 12.5 µg/mL (≈ 31.9 µM)
MIC [10, 40]: 3.1 µg/mL (≈ 7.92 µM)
MIC ([11]; Staphylococcus aureus, VRSA): 3.1 µg/mL (≈ 7.92 µM)
MIC ([12]; Staphylococcus aureus, VRSA): 1.6 µg/mL (≈ 4.09 µM)
MIC ([13]; Staphylococcus aureus, VRSA): 6.3 µg/mL (≈ 16.1 µM)
SMILES: [H]/N=C(\N)NN=C(C)c1sc(-c2ccc(-c3ccc(C(C)=O)cc3)cc2)nc1C [22d, (E)-2-(1-(2-(4′-Acetyl-[1,1′-biphenyl]-4-yl)-4-methylthiazol-5-yl)ethylidene)hydrazinecarboximidamide]
MBC [14, 32]: 12.5 µg/mL (≈ 31.9 µM)
MBC [15, 33]: 12.5 µg/mL (≈ 31.9 µM)
MBC [16, 34]: 6.3 µg/mL (≈ 16.1 µM)
MBC [17, 35]: 6.3 µg/mL (≈ 16.1 µM)
MBC [18, 36]: 6.3 µg/mL (≈ 16.1 µM)
MBC [19, 37]: 6.3 µg/mL (≈ 16.1 µM)
MBC [20, 31]: 6.3 µg/mL (≈ 16.1 µM)
MBC [21, 38]: 6.3 µg/mL (≈ 16.1 µM)
MBC [22, 39]: 12.5 µg/mL (≈ 31.9 µM)
MBC [23, 40]: 6.3 µg/mL (≈ 16.1 µM)
MBC ([24]; Staphylococcus aureus, VRSA): 3.1 µg/mL (≈ 7.92 µM)
MBC ([25]; Staphylococcus aureus, VRSA): 3.1 µg/mL (≈ 7.92 µM)
MBC ([26]; Staphylococcus aureus, VRSA): 6.3 µg/mL (≈ 16.1 µM)
toxicity to mammalian cells (MTS assay) [28]: not toxic; also recorded: improved toxicity profile

Further lines, the compound ahead of its results:

SMILES: [H]/N=C(/N)NN=C(C)c1sc(-c2ccc(C#CCCCC)cc2)nc1C [compound 5, (Z)-2-(1-(2-(4-(Hex-1-yn-1-yl)phenyl)-4-methylthiazol-5-yl)ethylidene) hydrazinecarboximidamide]
MIC ([2]; NRS107 (MRSA)): 1.4 µg/mL (≈ 3.96 µM)
MIC ([3]; NRS119 (MRSA)): 1.4 µg/mL (≈ 3.96 µM)
MIC ([4]; NRS194 (MRSA)): 1.4 µg/mL (≈ 3.96 µM)
MIC ([5]; USA300 (MRSA)): 1.4 µg/mL (≈ 3.96 µM)
MIC ([6]; USA 400 (MRSA)): 1.4 µg/mL (≈ 3.96 µM)
MIC ([7]; USA500 (MRSA)): 1.4 µg/mL (≈ 3.96 µM)
MIC [1]: 1.4 µg/mL (≈ 3.96 µM)
MIC ([8]; NRS1 (VISA)): 0.7 µg/mL (≈ 1.98 µM)
MIC ([9]; NRS19 (VISA)): 1.4 µg/mL (≈ 3.96 µM)
MIC ([10]; NRS37 (VISA)): 1.4 µg/mL (≈ 3.96 µM)
MIC ([11]; VRS1 (VRSA)): 1.4 µg/mL (≈ 3.96 µM)
MIC ([12]; VRS4 (VRSA)): 1.4 µg/mL (≈ 3.96 µM)
MIC ([13]; VRS5 (VRSA)): 2.8 µg/mL (≈ 7.92 µM)
MBC ([14]; NRS107 (MRSA)): 1.4 µg/mL (≈ 3.96 µM)
MBC ([15]; NRS119 (MRSA)): 1.4 µg/mL (≈ 3.96 µM)
MBC ([16]; NRS194 (MRSA)): 1.4 µg/mL (≈ 3.96 µM)
MBC ([17]; USA300 (MRSA)): 1.4 µg/mL (≈ 3.96 µM)
MBC ([18]; USA 400 (MRSA)): 1.4 µg/mL (≈ 3.96 µM)
MBC ([19]; USA500 (MRSA)): 1.4 µg/mL (≈ 3.96 µM)
MBC ([20]; ATCC 43300 (MRSA)): 1.4 µg/mL (≈ 3.96 µM)
MBC ([21]; NRS1 (VISA)): 0.7 µg/mL (≈ 1.98 µM)
MBC ([22]; NRS19 (VISA)): 1.4 µg/mL (≈ 3.96 µM)
MBC ([23]; NRS37 (VISA)): 1.4 µg/mL (≈ 3.96 µM)
MBC ([24]; VRS1 (VRSA)): 1.4 µg/mL (≈ 3.96 µM)
MBC ([25]; VRS4 (VRSA)): 2.8 µg/mL (≈ 7.92 µM)
MBC ([26]; VRS5 (VRSA)): 2.8 µg/mL (≈ 7.92 µM)
time to completely eradicate MRSA growth [29]: ≤ 4 h
NADPH-dependent CLint [30, 41]: 3.7 µL/min/mg
NADPH-dependent T1/2 [30, 41]: >240 min
NADPH-free T1/2 ([30]; human liver microsomes, without NADPH): >240 min
half-life ([30]; pooled human liver microsomes): exceeds 4 hours

SMILES: [H]/N=C(\N)NN=C(C)c1sc(-c2ccc(C#CCCCCCCC)cc2)nc1C [compound 7, (E)-2-(1-(4-Methyl-2-[4-(non-1-yn-1-yl)phenyl]thiazol-5-yl)ethylidene)hydrazinecarboximidamide]
MIC [1, 31]: 12.6 µg/mL (≈ 31.9 µM)

SMILES: CCCCc1ccc(-c2nc(C)c(C(N)=O)s2)cc1 [compound 9, 2-(4-Butylphenyl)-4-methylthiazole-5-carboxamide]
MIC [1, 31]: > 35.1 µg/mL
